Our source for the MIC and HC50 values is ChEMBL document CHEMBL1765053, “Synthetic mimics of antimicrobial peptides from triaryl scaffolds” (J Med Chem, 2011).

Values after ≈ are worked out from the molar mass of the structure shown.

One series deals with Escherichia coli. The series is described as follows: Antibacterial activity against Escherichia coli ATCC 25922 after 18 hrs by microbroth dilution method. Conditions: ATCC 25922, 18 h. Type of series: functional. In short, it runs like this:
(§1)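 Hancock modification of CLSI broth microdilution, adjusted to limit compound adsorption to surfaces and precipitation. Bacteria grown overnight in Mueller-Hinton broth at 37 °C. Compounds tested as di-TFA salts or diamine, from DMSO/Hancock solution (0.01% acetic acid, 0.2% BSA) 2-fold stocks diluted 10-fold into culture. Final 100 to 0.05 μg/mL, duplicate. Growth read as OD600 after 18 h at 37 °C. MIC taken as >90% growth inhibition.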
A general note: Dilution methods test growth across graded concentrations, often in twofold steps.

For a further series, the system named is Staphylococcus aureus. The series is described as follows: Antibacterial activity against Staphylococcus aureus ATCC 27660 after 18 hrs by microbroth dilution method. The format is functional. Conditions: ATCC 27660, 18 h. The method in brief:
as §1

The test system of a further series is Klebsiella pneumoniae. Description: Antibacterial activity against Klebsiella pneumoniae ATCC 13883 after 18 hrs by microbroth dilution method. The format is functional. Conditions: ATCC 13883, 18 h. In short, it runs like this:
as §1

Series [1] can be described thus: Toxicity in human RBC assessed as hemolysis after 1 hr. The format is cell-based, Erythrocyte. Conditions: human red blood cells (RBC). In short, it runs like this: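 RBCs spun down from human whole blood and diluted in TBS to a 0.22% stock suspension. Serial 1:2 dilutions of compound in water added, highest final 1000 μg/mL. Shaken 1 h at 37 °C, then centrifuged 3000 rpm for 5 min. Supernatant diluted into water and released hemoglobin quantified. HC50 is the lowest concentration lysing 50% of RBCs.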

Turning to `NCCC(=O)Nc1ccc(C(F)(F)F)cc1-c1ccc(-c2cc(C(F)(F)F)ccc2NC(=O)CCN)nc1.O=C(O)C(F)(F)F.O=C(O)C(F)(F)F`, the values for the MIC against Escherichia coli, against Staphylococcus aureus and in the series with Klebsiella pneumoniae were 50 µg/mL, 25 µg/mL and more than 100 µg/mL, respectively. In series [1], the HC50 at 1 h turned out to be 356 µg/mL.

`CC(C)(C)c1ccc(NC(=O)CCCCNC(=N)N)c(-c2ccc(-c3cc(C(C)(C)C)ccc3NC(=O)CCCCNC(=N)N)cc2)c1.O=C(O)C(F)(F)F.O=C(O)C(F)(F)F`: the MIC in the series with Escherichia coli stood at 6.25 µg/mL; against Staphylococcus aureus, 0.78 µg/mL; in the series with Klebsiella pneumoniae, 12.5 µg/mL. In addition, the HC50 at 1 h in series [1] stood at 12.8 µg/mL.

For `NCCC(=O)Nc1ccccc1-c1ccc(-c2ccccc2NC(=O)CCN)nn1.O=C(O)C(F)(F)F.O=C(O)C(F)(F)F`, the MIC in the series with Escherichia coli is 50 µg/mL; in the series with Staphylococcus aureus it was 50 µg/mL; in the series on Klebsiella pneumoniae, more than 50 µg/mL. Also, the HC50 at 1 h in series [1] was more than 1000 µg/mL.

On to `CC(C)(C)c1ccc(NC(=O)CCN)c(-c2ccc(-c3cc(C(C)(C)C)ccc3NC(=O)CCN)cc2)c1.O=C(O)C(F)(F)F.O=C(O)C(F)(F)F`, for which the MIC was determined as 6.25 µg/mL against Escherichia coli, 3.13 µg/mL in the series with Staphylococcus aureus and 12.5 µg/mL in the series on Klebsiella pneumoniae. For the same compound, in series [1], the 50% haemolytic concentration (HC50) at 1 h was 6.46 µg/mL.

Consider `NCCC(=O)Nc1ccc(C(F)(F)F)cc1-c1ccc(-c2cc(C(F)(F)F)ccc2NC(=O)CCN)cc1.O=C(O)C(F)(F)F.O=C(O)C(F)(F)F`, for which the minimal inhibitory concentration (MIC) against Escherichia coli is 12.5 µg/mL; in the series on Staphylococcus aureus it was 3.13 µg/mL; in the series with Klebsiella pneumoniae, 25 µg/mL. Moreover, the HC50 at 1 h in series [1] is 36.5 µg/mL.

Take `NCCC(=O)Nc1ccc(C(F)(F)F)cc1-c1ccc(-c2cc(C(F)(F)F)ccc2NC(=O)CCN)nn1.O=C(O)C(F)(F)F.O=C(O)C(F)(F)F`: the minimal inhibitory concentration (MIC) with Escherichia coli was 50 µg/mL; against Staphylococcus aureus, 25 µg/mL; in the series on Klebsiella pneumoniae, 50 µg/mL. The HC50 at 1 h in series [1] is 191 µg/mL.

With `CC(C)(C)c1ccc(NC(=O)CCCCN)c(-c2ccc(-c3cc(C(C)(C)C)ccc3NC(=O)CCCCN)cc2)c1.O=C(O)C(F)(F)F.O=C(O)C(F)(F)F`, the values for the minimal inhibitory concentration (MIC) against Escherichia coli, in the series on Staphylococcus aureus and with Klebsiella pneumoniae were 6.25 µg/mL, 3.13 µg/mL and 12.5 µg/mL, respectively. Further, in series [1], the HC50 at 1 h was 34.5 µg/mL.

Regarding “H-GIGKFLKKAKKFGKAFVKILKK-NH2 [PEXIGANAN]”, the minimal inhibitory concentration (MIC) against Escherichia coli came out at 16 µg/mL; with Staphylococcus aureus it was 8 µg/mL. For the same compound, the HC50 at 1 h in series [1] was 120 µg/mL.

Regarding `CC(C)(C)c1ccc(NC(=O)CCN)c(-c2ccc(-c3cc(C(C)(C)C)ccc3NC(=O)CCN)nn2)c1.O=C(O)C(F)(F)F.O=C(O)C(F)(F)F`, the minimal inhibitory concentration (MIC) with Escherichia coli is 50 µg/mL; with Staphylococcus aureus, 12.5 µg/mL; in the series on Klebsiella pneumoniae it was 100 µg/mL. In series [1], the concentration for 50% haemolysis (HC50) at 1 h turned out to be 82.5 µg/mL.

On to `CC(C)(C)c1ccc(NC(=O)CCN)c(-c2ccc(-c3cc(C(C)(C)C)ccc3NC(=O)CCN)nc2)c1.O=C(O)C(F)(F)F.O=C(O)C(F)(F)F`, for which the minimum inhibitory concentration (MIC) against Escherichia coli was determined as 12.5 µg/mL; in the series on Staphylococcus aureus it was 12.5 µg/mL; against Klebsiella pneumoniae it was 25 µg/mL. The 50% haemolytic concentration (HC50) at 1 h in series [1] stood at 39 µg/mL.

For `CC(C)(C)c1ccc(NC(=O)CCCCN)c(-c2ccc(-c3cc(C(C)(C)C)ccc3NC(=O)CCCCN)nn2)c1`, the minimal inhibitory concentration (MIC) against Escherichia coli is 25 µg/mL (≈ 43.6 µM); against Staphylococcus aureus, 12.5 µg/mL (≈ 21.8 µM); in the series with Klebsiella pneumoniae it was 25 µg/mL (≈ 43.6 µM).

As usually defined, the MIC is the least concentration at which growth counts as inhibited. Usually HC50 stands for the concentration giving 50% haemolysis.
